The list is not random: actives were taken first. Their share in the collection is about 2.3%.
UBC13 polyUb: human UBC13 polyubiquitination inhibition | UBC13 polyubiquitin chain formation, TR-FRET | inhibition, % at 20 µM | 330,000 tested, 0.47% active; in the data active = inhibition above about 45%, passing the limit was not always enough
PP5 primary: blocks human protein phosphatase 5 activity. P53041. purified PP5c, OMFP substrate fluorescence. inhibition, % at 6.7 µM. 320,000 tested, 0.18% active. AID 1987;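 active = inhibition above the campaign's mean inhibition across all tested compounds plus 3 SD, cut at about 9.5% in these data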
UCH37 inh: blocks the human deubiquitinase UCH37 | Q9Y5K5 | purified proteasome/UCH37, Ub-AMC cleavage fluorescence | inhibition, % (test concentration not listed) | 330,000 tested, 0.33% active | AID 588478;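 active = mean inhibition over replicate wells above about 20%, limit read from the data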
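System: Proteasome-associated human UCH37 deubiquitinase; Input: 0.15 nM proteasome in added enzyme buffer; Also added: Ub-AMC substrate from 1 µM stock; Incubation: 30 min compound-proteasome preincubation then 25 min substrate reaction, room temperature; Detection: fluorescence, ex 355 nm, em 460 nm; Read-out: % inhibition of Ub-AMC cleavage fluorescence; Benchmarks: no-proteasome and no-compound wells.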
PREPL inhibitor: inhibits the human prolyl oligopeptidase-like enzyme; inhibition, % at 5.96 µM; 320,000 tested, 0.68% active; recombinant PREPL, fluorescence polarization activity-based probe; Q4J6C6; AID 2751; in the data active = inhibition above about 43%
Target sequence (Q4J6C6 whole entry, looked up): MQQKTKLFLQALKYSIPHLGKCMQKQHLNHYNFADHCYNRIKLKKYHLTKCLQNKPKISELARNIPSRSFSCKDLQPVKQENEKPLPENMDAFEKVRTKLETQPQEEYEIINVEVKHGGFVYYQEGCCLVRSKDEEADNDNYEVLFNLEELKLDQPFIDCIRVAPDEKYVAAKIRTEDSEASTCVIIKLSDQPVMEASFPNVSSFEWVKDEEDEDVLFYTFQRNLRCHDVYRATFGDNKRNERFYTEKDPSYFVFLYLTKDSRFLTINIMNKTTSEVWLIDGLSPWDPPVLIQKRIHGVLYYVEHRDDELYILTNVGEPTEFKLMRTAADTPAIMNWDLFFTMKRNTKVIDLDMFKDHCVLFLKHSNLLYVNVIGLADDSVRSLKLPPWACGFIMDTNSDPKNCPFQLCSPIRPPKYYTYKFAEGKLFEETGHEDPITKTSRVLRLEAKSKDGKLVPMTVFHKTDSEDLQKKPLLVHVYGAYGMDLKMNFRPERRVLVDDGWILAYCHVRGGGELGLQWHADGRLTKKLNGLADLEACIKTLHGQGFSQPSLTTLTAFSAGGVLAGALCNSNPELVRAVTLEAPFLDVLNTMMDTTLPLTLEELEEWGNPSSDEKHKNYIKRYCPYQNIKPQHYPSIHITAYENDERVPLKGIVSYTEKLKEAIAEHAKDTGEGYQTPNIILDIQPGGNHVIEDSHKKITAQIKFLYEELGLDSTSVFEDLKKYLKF
Fh CTSL1 inh: counter-screen for PFM18AAP inhibitors: inhibitors of F. hepatica cathepsin L1; recombinant F. hepatica cathepsin L1, Z-Leu-Arg-MCA fluorescence; inhibition, % at 5.96 µM; 300,000 tested, 0.49% active;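 active = inhibition above the mean of all tested compounds plus 3 SD, set per screening campaign, cut at about 17% in these data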
PP1 inh: PP1-alpha (human) inhibition in PP5 counter-screen. P62136. purified PP1alpha, OMFP fluorescence. inhibition, % at 6.7 µM. 320,000 tested, 0.9% active;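 active = inhibition above the mean inhibition of all tested compounds plus 3 SD, computed separately for each screening campaign, cut at about 15% in these data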
Each line names hits and unclear results; the compound was inactive in the other large screens.

COC(=O)[C@@]12CCCCN1[C@H](c1ccc(-c3cc(C(C)=O)cs3)cc1)[C@H]1C(=O)N(C)C(=O)[C@H]12	none
COc1ccc(CCNC(=O)CC(C)=NNC(=O)C(c2ccccc2)c2ccccc2)cc1OC	none (no result: UBC13 polyUb, PP5 primary, PREPL inhibitor, Fh CTSL1 inh, PP1 inh)
CCOC(=O)c1c(NC(=O)C(=O)NN=Cc2ccccc2O)sc2c1CCCCC2	none (no result: UBC13 polyUb, PP5 primary, PREPL inhibitor, Fh CTSL1 inh, PP1 inh)
CCOC(=O)NN=C(C)c1cccc(-n2cnnn2)c1	none (no result: UBC13 polyUb, PP5 primary, PREPL inhibitor, Fh CTSL1 inh, PP1 inh)
COc1ccc(C2CC(c3cccs3)=NN2c2nc(-c3ccccc3)cs2)cc1OC (stereo not given)	Fh CTSL1 inh 34.2
C=CCn1c(COc2ccccc2-c2ccccc2)nnc1SCC(=O)NC(=O)NCc1ccco1	PP1 inh 16.1
COC(=O)c1c(NC(=O)c2ccc([N+](=O)[O-])o2)sc2c1CCN(C(C)C)C2	Fh CTSL1 inh 25.6 (no result: UCH37 inh)
COc1ccc(C2C(O)C(c3c[nH]c4ccccc34)=NN2C(=O)CCl)cc1 (stereo not given)	Fh CTSL1 inh 43.3
COc1cccc(OC)c1-c1nn2c(-c3cc(-c4ccccc4)n[nH]3)nnc2s1	PP1 inh 58.6 (no result: UCH37 inh)
O=c1[nH]c(C(=NO)c2ccccc2)no1	none (no result: UBC13 polyUb, PP5 primary, PREPL inhibitor, Fh CTSL1 inh, PP1 inh)
O=C(CCl)Nc1ccccc1C(=O)Nc1ccc2c(c1)OCO2	Fh CTSL1 inh 20.6
CCC1CCCCN1CCCNC(=O)C1CCCN(c2ncnc3c2nc2n3CCCCC2)C1 (stereo not given)	none
NC(=O)c1c(NC(=O)c2cccs2)sc2c1CCCCCC2	none
COc1ccccc1OCC(=O)NN=C1SCC(=O)N1Cc1ccccc1	none (no result: UBC13 polyUb, PP5 primary, PREPL inhibitor, Fh CTSL1 inh, PP1 inh)
Cc1cc(N/N=C/c2ccc(N(C)C)cc2)nc(NCc2ccccc2)n1	PP1 inh 16.3 (no result: UCH37 inh)
CCCCN(C(=O)Nc1ccccc1)C1CCS(=O)(=O)C1 (stereo not given)	none (no result: Fh CTSL1 inh)
C=CC#CC[N+]1(CC#Cc2ccccc2)CCOCC1	UCH37 inh 28.8 (no result: UBC13 polyUb, PP5 primary, PREPL inhibitor, Fh CTSL1 inh, PP1 inh)
CC(=NNc1nc(C)cc(-c2ccccc2)n1)c1ccco1	none (no result: UBC13 polyUb, PP5 primary, PREPL inhibitor, Fh CTSL1 inh, PP1 inh)
COC(=O)c1c(NC(=O)CCl)sc(C(=O)N2CCOCC2)c1C	Fh CTSL1 inh 34.7
C=CCn1c(SCC(=O)Nc2ccc(C(=O)O)cc2)nc2sc(C)c(C)c2c1=O	none (no result: Fh CTSL1 inh)
O=C(Nc1cccc2ncccc12)c1ccc([N+](=O)[O-])o1	none
Cc1ccc(N(NC(=O)C(O)(c2ccccc2)c2ccccc2)C(=O)CCl)cc1	Fh CTSL1 inh 81.3
COc1ccc(C2SCC(=O)N2CCCN(C)C)cc1 (stereo not given)	UCH37 inh 33.9
O=C(COc1ccc(C(=O)O)cc1)Nc1cccc(C(F)(F)F)c1	none
O=C1N=C(N2CCOCC2)S/C1=C/c1ccc(-c2ccccc2Cl)o1	Fh CTSL1 inh 34.2
COC1=CC2(O)CCCC2=CC1=O (stereo not given)	UCH37 inh 30.0
CC(=O)Nc1ccc(NC(=O)C2CCCN(C(=O)c3ccc(Cl)cc3)C2)cc1 (stereo not given)	none
CCS(=O)(=O)N1CCCC(C(=O)NCC2CCCO2)C1 (stereo not given)	UCH37 inh 31.4
C#CCOCCOCCOCCNc1nc(N2CCN(C(=O)[C@H]([C@@H](C)CC)n3cc(CCCCN)nn3)CC2)nc(N2CCN(C(=O)[C@H](CCCCN)n3cc(CCCC)nn3)CC2)n1	none
NC(=O)[C@H]1CC2(CC(c3cccc(NC(=O)COc4ccc(Cl)cc4)c3)=NO2)CN1C(=O)C(c1ccccc1)c1ccccc1 (stereo not given in full)	PP1 inh 16.5
Cc1cc(/C=N/n2cnnc2)c(C)n1-c1ccc(OCc2ccccc2F)cc1	none (no result: UCH37 inh)
COc1ccc(-c2ncnc(C(F)(F)F)c2-c2csc(C)n2)c(O)c1	Fh CTSL1 inh 18.4
Cc1cc(C(=O)CSc2nncs2)c(C)n1Cc1ccco1	none
Cc1ccccc1OCC(=O)NNC(=S)NC(=O)c1ccco1	PP1 inh 16.8
Cc1ccccc1C(=O)Nc1nnc(CC(=O)N/N=C/c2cn(Cc3ccccc3)c3ccccc23)s1	PP1 inh 15.5 (no result: UCH37 inh)
Cc1ccc2c(c1)Oc1ccc(NC(=O)CCl)cc1C(=O)N2	Fh CTSL1 inh 51.6
O=C1/C(=C/c2cccs2)SC(=S)N1NS(=O)(=O)c1ccccc1	none
CC(=O)N/C(=N/c1nc(C)cc(C)n1)Nc1ccc2ccccc2c1	none (no result: UBC13 polyUb, PP5 primary, PREPL inhibitor, Fh CTSL1 inh, PP1 inh)
COc1ccccc1N1CCN(Cc2ccc(O)c3ncccc23)CC1	PP1 inh 15.4
O=C(CSc1ccccn1)Nc1ccc2c(c1)C(=O)c1ccccc1C2=O	none (no result: UBC13 polyUb)
Cc1cc(C)c2c(N)c(C(=O)Nc3ncc(C)s3)sc2n1	Fh CTSL1 inh 16.8
O=C(Cc1ccccc1)NCC(=O)NN=Cc1ccc(Cl)cc1	none (no result: UBC13 polyUb, PP5 primary, PREPL inhibitor, Fh CTSL1 inh, PP1 inh)
COc1cc(C=NNC(=O)Cc2nnc(NC(=O)c3ccccc3)s2)ccc1O	none (no result: UBC13 polyUb, PP5 primary, PREPL inhibitor, Fh CTSL1 inh, PP1 inh)
